Compound activity (PubChem BioAssay)
E-selectin induc: induces E-selectin expression in human endothelial cells; HUVEC E-selectin immunofluorescence imaging; normalized: neutral wells 0, TNF-alpha wells 100; AID 686992; actives 0.37% (n = 260,000); P16581; activation, % at 7.58 µM;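 active means mean E-selectin-positive cell signal at least 10% of the positive control, reached in at least 60% of replicates, without over 20% cell loss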
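Test system: HUVEC; input: 3,000 HUVEC/well; measured by: immunofluorescence imaging; read-out: % PE-positive cells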
DENV2 CPE rescue: protects cells from dengue virus 2 cytopathic effect | DENV2-infected cells, cytopathic effect rescue, plate reader | CPE inhibition, % at 9.99 µM | AID 651640 | actives 1.7% (n = 350,000); in the data active means CPE inhibition above about 20%, passing the limit was not always enough; tested in BHK-21 cells
FGF22 binding: binders of recombinant human FGF22 by thermal shift; actives 1.5% (n = 340,000); SYPRO orange fluorescence; percent of sucrose octasulfate shift, DMSO zero; activity (Tm shift, normalised), % at 9.99 µM; Q9HCT0;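 active means mean Tm shift, scaled 0 neutral to 100 positive control, at about 1.3% or above, every replicate too, limit read from the data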
Target sequence (Q9HCT0 whole entry, looked up): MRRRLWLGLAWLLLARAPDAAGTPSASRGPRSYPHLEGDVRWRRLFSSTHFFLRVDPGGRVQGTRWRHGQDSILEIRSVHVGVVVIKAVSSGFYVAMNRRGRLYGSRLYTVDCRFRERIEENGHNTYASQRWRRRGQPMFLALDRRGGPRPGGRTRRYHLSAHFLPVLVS
PglD inh: PglD (C. jejuni) enzyme inhibition | purified PglD enzyme, DTNB colorimetric CoA detection | inhibition, % at 12.5 µM | actives 0.098% (n = 360,000); in the data active means inhibition above about 16%, passing the limit was not always enough
XiGFP reactiv: X-chromosome reactivation activator | XiGFP mouse fibroblasts, % GFP-positive cells imaging, 3 d; cells co-treated with 5-aza-dC sensitizer; scaled so ellipticine positive control = 100% | activation, % at 7.58 µM | actives 0.055% (n = 360,000);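 active means mean normalized replicate activation at least 10% and every replicate at or above 10%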
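System: SV40-immortalized XiGFP fibroblast cells, line 68-5-11 / Incubation: 3-day compound exposure, then 15 min fixation at room temperature / Compound: single concentration per compound, delivered by pin transfer / Buffer or medium: DMEM plus 5-aza-dC sensitizer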
Statin myotox sup: suppression of simvastatin myotoxicity; rescue of ATP level, % at 7.49 µM; C2C12 myotubes + simvastatin, ATP luminescence, 48 h; scaled: DMSO 0, geranylgeraniol control 100; actives 0.78% (n = 330,000); AID 602340;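 active means mean ATP rescue above about 67%, or every replicate alone reaching that limit, limit read from the data, passing the limit was not always enough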;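 further: myotubes were challenged with 10 µM simvastatin during compound exposure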
A number is an active result; . = inactive; ? = inconclusive; / = no result shown. A selection: hits, their analogues and other compounds. The true share with any hit is near 3.3%.

SMILES	E-selectin induc	DENV2 CPE rescue	FGF22 binding	PglD inh	XiGFP reactiv	Statin myotox sup
C[C@@H]1CN([C@H](C)CO)C(=O)c2cc(NC(=O)CCC(F)(F)F)ccc2O[C@@H]1CN(C)CC1CCCCC1	/	.	/	.	.	.
CCSc1nnc(CNC(=O)c2ccccc2F)n1-c1ccccc1OC	/	.	43.5	.	.	.
CC1(C)NC(=O)N(CCCCOc2ccc(Cl)cc2C=O)C1=O	.	.	43	.	.	.
COc1ccc(/C=N/NC(=O)c2cc[n+]([O-])cc2)cc1	42	.	.	/	.	.
C[C@H](CO)N1C[C@H](C)[C@H](CN(C)C(=O)Nc2ccc(C(F)(F)F)cc2)OCCCC[C@H](C)Oc2ccc(NS(=O)(=O)c3ccc(F)cc3)cc2C1=O	/	82	.	.	.	/
CC(C)NC(=O)Nc1cccc2c1O[C@H](CN(C)Cc1ccc(-c3ccccc3)cc1)[C@@H](C)CN([C@@H](C)CO)C2=O	.	.	.	.	.	65.9
COc1ccc(-c2nn(-c3ccccc3)cc2CO)cc1	/	/	/	.	/	99
O=C1NCCN1Cc1ccc(Cl)cc1	.	.	44	.	.	.
O=C(NNS(=O)(=O)c1ccccc1)c1sccc1-n1cccc1	/	/	/	.	/	.
COCC(=O)N1CC2(CN(C(=O)CN3CCOCC3)C2)c2c([nH]c3cc(OC)ccc23)[C@H]1CO	.	.	.	/	.	/
CCOC(=O)c1ccc(NC(=O)N2CCc3ccccc3C2)cc1	.	.	.	.	.	.
CCCNC(=O)N1[C@H](CO)[C@H](c2ccccc2)[C@@H]1CNC(=O)c1ccccc1	.	33	.	.	.	.
C[C@H](CO)N1C[C@H](C)[C@H](CN(C)S(=O)(=O)c2ccc(F)cc2)Oc2c(NC(=O)c3cnccn3)cccc2C1=O	.	.	.	/	.	.
C[C@H](CO)N1C[C@H](C)[C@H](CN(C)C(=O)c2ccccc2)Oc2cc(/C=C/c3ccccc3)ccc2S1(=O)=O	.	.	.	.	.	.
O=C(Nc1nccs1)c1ccccn1	.	.	43	/	.	/
CC(NC(=O)C1CCCC1)c1ccccc1 (stereo not given)	/	.	.	.	.	.
CCOC(=O)c1ccc(S(=O)(=O)N2CCN(C(=O)CSc3nc4ccccc4o3)CC2)cc1	.	29.2	.	.	.	.
Cc1ccc([C@H]2C[C@@H](n3cc(-c4ccc(F)cc4)nn3)[C@H](O)CN2C(=O)c2cccs2)cc1	.	32	.	/	.	.
Nc1cccnc1Oc1ccccc1F	.	.	.	.	.	.
S=P(N1CC1)(N1CC1)N1CC1	.	41.9	.	.	.	.
C/C=C/c1ccccc1[C@H]1[C@H](C#N)N(C(=O)c2cccnc2)[C@H]1CO	.	.	/	/	.	/
Cc1cccc(NC(=O)c2cc(S(=O)(=O)NCc3ccco3)ccc2F)c1C	/	/	/	.	/	79.5
COc1ccc(NC(=O)N(C)C[C@@H]2Oc3ccc(NC(=O)CCCCCC(=O)Nc4ccccc4N)cc3C(=O)N([C@H](C)CO)C[C@@H]2C)cc1	/	53	.	/	.	/
O=C(NCC[C@H]1CC[C@@H](NC(=O)c2ccccc2F)[C@@H](CO)O1)c1ccc2c(c1)OCO2	.	.	.	.	.	.
CCOC(=O)c1c(NC(=O)CSc2ncccn2)sc2c1CCN(Cc1ccccc1)C2	/	/	42.9	/	.	/
SMILES	E-selectin induc	DENV2 CPE rescue	FGF22 binding	PglD inh	XiGFP reactiv	Statin myotox sup
Cc1cc(N2CCN(C)CC2)n2nc(-c3ccc(Cl)cc3)nc2n1	.	35	.	/	.	/
Cc1cc(C)n(-c2cccc(C(=O)O)c2)n1	/	.	44	/	.	/
CO[C@@H]1CN(C)C(=O)c2ccc(NC(=O)c3ccccc3)cc2OC[C@@H](C)N(C(=O)C2CC2)C[C@H]1C	.	25.5	.	/	.	/
CC(C)[C@@H]1CC2=C(C(=O)OC(C)(C)O2)[C@H](CCc2ccccc2)O1	.	42	.	/	.	/
Cc1ccc(-c2nnc(SCC(=O)NC3CCCC3)n2N)cc1	.	.	44	.	.	.
C[C@@H]1CN([C@H](C)CO)C(=O)c2cccc(NC(=O)Nc3ccc(C(F)(F)F)cc3)c2O[C@@H]1CN(C)C(=O)Nc1ccc(C(F)(F)F)cc1	.	50	.	.	.	.
C[C@@H]1CCCCO[C@H](CN(C)C(=O)Nc2ccc3c(c2)OCO3)[C@H](C)CN([C@@H](C)CO)C(=O)c2cc(NC(=O)Nc3ccccc3)ccc2O1	/	23	.	.	.	/
Cc1ccc(OCCCc2c(C)n[nH]c2C)cc1	.	.	.	/	.	/
COc1ccc2c3c([nH]c2c1)[C@@H](CO)N(S(C)(=O)=O)CC31CCN(CC2CCCC2)CC1	.	54	.	/	.	/
COCC#Cc1ccc([C@@H]2[C@H]3CN(Cc4ccccc4F)CCCCN3[C@H]2CO)cc1	.	47	.	.	.	.
COc1cc(-c2nc(CN3CCN(CC(C)C)C(=O)[C@@H]3C)c(C)o2)ccc1F	/	.	.	/	.	/
COc1ccc(C#Cc2ccc([C@@H]3[C@@H](CO)N4CCCCN(Cc5ccccc5F)C[C@H]34)cc2)cc1	.	.	.	.	.	.
Nc1ccc2cc3ccccc3cc2c1	/	.	.	.	/	.
C[C@@H]1CN([C@@H](C)CO)C(=O)c2cccc(NC(=O)C3CCCCC3)c2O[C@@H]1CN(C)S(=O)(=O)c1ccc(Cl)cc1	.	.	.	.	.	.
O=C(Nc1cccc(S(=O)(=O)NCc2ccco2)c1)c1cccc(Cl)c1	199.6	?	.	.	.	.
COc1ccc(S(=O)(=O)N(C)C[C@@H]2Oc3ccc(NC(=O)C4CCCCC4)cc3CC(=O)N([C@@H](C)CO)C[C@@H]2C)cc1	.	28	.	.	.	.
CCOC(=O)C1CCCN(C2CC(=O)N(c3ccc(N4C(=O)CC(N5CCCC(C(=O)OCC)C5)C4=O)cc3)C2=O)C1 (stereo not given)	/	/	/	.	.	/
O=C(C[C@H]1CC[C@@H]2[C@H](COC[C@@H](O)CN2S(=O)(=O)c2cccc(Cl)c2)O1)NC1CCCC1	.	.	.	.	.	.
